KCNQ1 block = inhibitors of human KCNQ1 potassium channel | P51787 | CHO-K1 KCNQ1, FluxOR thallium flux fluorescence; stronger effect = higher value | B-score at 10 µM | actives 1.3% (n = 310,000);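 active = compounds whose thallium flux B-score, printed positive for inhibition, exceeds three library SD while starting fluorescence stays within three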;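 note: channel opened by potassium depolarization with thallium stimulus after 20 min compound exposure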
hERG protect = hERG (human) protection from proarrhythmic block | Q12809 | CHO-hERG, FluxOR thallium flux, dofetilide IC70 present | activation (rescue from dofetilide block), less the hit threshold, % at 10 µM | actives 0.51% (n = 310,000) | AID 1511;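 active = activation above the mean of controls blocked by dofetilide plus 5 SD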;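 note: thallium influx through hERG after potassium depolarization seen as dye fluorescence rise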
KCNK3 inh = human KCNK3 channel inhibition, primary screen | O14649 | CHO-KCNK3 thallium flux, FluxOR fluorescence; stronger effect = lower value | B-score at 10 µM | actives 0.84% (n = 340,000) | AID 602410;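 active = B-score under library mean minus 4 SD, starting fluorescence ratio at most library mean plus 5 SD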;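 note: more negative B-score means stronger inhibition of thallium flux through KCNK3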
Target sequence (O14649 whole entry, looked up): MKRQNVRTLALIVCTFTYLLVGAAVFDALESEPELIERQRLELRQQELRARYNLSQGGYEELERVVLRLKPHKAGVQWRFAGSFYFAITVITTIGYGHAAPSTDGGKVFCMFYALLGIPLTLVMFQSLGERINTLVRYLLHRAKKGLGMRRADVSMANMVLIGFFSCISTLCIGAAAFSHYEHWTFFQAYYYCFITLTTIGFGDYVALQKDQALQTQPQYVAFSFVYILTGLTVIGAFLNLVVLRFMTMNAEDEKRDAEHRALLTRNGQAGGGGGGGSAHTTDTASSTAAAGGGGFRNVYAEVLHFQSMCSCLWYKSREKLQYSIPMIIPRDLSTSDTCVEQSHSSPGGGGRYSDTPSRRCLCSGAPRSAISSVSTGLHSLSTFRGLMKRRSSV
KCNK9 inh = inhibitors of human KCNK9 two-pore domain potassium channel; HEK293 KCNK9, FluxOR thallium flux fluorescence; stronger effect = lower value; AID 488922; B-score at 10 µM; actives 1.2% (n = 310,000); Q9NPC2;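 active = ratio B-score over 3 SD below the library mean, with starting fluorescence within 5 SD of its mean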;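 note: negative B-score means less thallium flux so channel inhibition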
KCC2 mod = modulators of human KCC2 chloride dependent transport; B-score of Tl+ flux slope (higher = more flux/activation; lower = inhibition) at 10 µM; actives 2.2% (n = 190,000); Q9H2X9; KCC2 cells, thallium flux FluoZin-2 fluorescence;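 active = thallium flux slope and its plate-corrected score both differing from the plate sample mean at a set confidence after two filtering rounds, in either direction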;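 note: slope of fluorescence scaled to starting intensity during 10 to 20 s after thallium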
KCNQ1 act = potentiators or activators of human KCNQ1 potassium channel; P51787; CHO-K1 KCNQ1, thallium flux FluxOR fluorescence; stronger effect = higher value; AID 2648; actives 0.35% (n = 310,000); B-score at 10 µM;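 active = fluorescence ratio B-score, a plate-corrected score, at least three library SD, with initial intensity B-score within 5 SD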
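Assay system: CHO-K1 cells stably expressing KCNQ1; Medium: assay buffer with matched DMSO; Also added: K+/Tl+ depolarizing stimulus; Dosing: single dose; Timing: dye 90 min, compound 20 min, room temperature; Measured by: kinetic FluxOR thallium fluorescence, 10-s 1-Hz baseline, 110-s post-stimulus read; Read-out: peak-minus-minimum fluorescence over initial fluorescence, negative-control normalized, B-scored.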
Numbers without * were called inactive; i = inactive; nt = not tested or not shown. Shown are actives, neighbours in structure and some others; about 4.1% of the full set was active somewhere.

SMILES	KCNQ1 block	hERG protect	KCNK3 inh	KCNK9 inh	KCC2 mod	KCNQ1 act
CCOC(=O)Cc1csc(NC(=O)COc2ccc(N(C)S(=O)(=O)c3ccc(C)cc3)cc2)n1	i	-14	i	-6.8*	-0.74	i
N/C(Cc1ccc(Cl)cc1)=N\OC(=O)c1cccc2ccccc12	i	-3	i	-14*	-0.34	i
COc1ccc(-c2csc(NC(=O)CCN3C(=O)C4CC=CCC4C3=O)n2)cc1OC (stereo not given)	i	-15	i	i	nt	i
Cc1ccc(C2(C)NC(=O)N(CC(=O)NCCN3C(=O)S/C(=C\c4cccnc4)C3=O)C2=O)cc1 (stereo not given)	nt	nt	i	nt	nt	nt
O=C(CN(C(=O)CCC(=O)Nc1nccs1)c1ccccc1F)NCc1ccccc1	i	-7	i	i	nt	i
Cc1ccc(C(=O)c2cc([N+](=O)[O-])ccc2N2CCCCC2)c(C)c1	i	-4	i	-7.5*	0.84	i
CCCc1[nH]nc2c1C(c1cccc(OC(=O)c3ccco3)c1)C(C#N)=C(N)O2 (stereo not given)	i	4.6*	i	i	-0.093	i
CCOc1ccccc1Cn1c(=O)oc2ccc(C)cc21	nt	nt	i	nt	-1.4	nt
CN(c1ccc(OCC(=O)Nc2nc3ccccc3s2)cc1)S(=O)(=O)c1ccccc1	i	-5	i	i	0.27	i
COc1ccc(CC2=CC(=O)c3ccccc3C2=O)cc1	8*	-6	i	i	nt	i
Cc1ccc(OC(=O)c2ccc(Br)o2)cc1	i	22*	i	i	0.48	i
O=C1C2C3c4ccccc4C(c4ccccc43)C2c2nc3ccccc3n21 (stereo not given)	i	-4	i	-7.7*	-1.4	i
COc1ccccc1C(CNC(=O)C1CCN(C(=O)Nc2ccccc2)CC1)N1CCCC1 (stereo not given)	nt	nt	i	nt	nt	nt
CC(C)Oc1ccc(C(=O)Nc2ccc(S(=O)(=O)N3CCN(C)CC3)cc2)cc1	i	-11	i	-7.3*	nt	i
Cc1ccc(S(=O)(=O)NCc2ccc(C(=O)NCCCN3CCC(Cc4ccccc4)CC3)cc2)cc1	6*	-21	i	i	0.01	i
CC1CCN(C(=O)C2CCN(C(=O)c3cc4sccc4n3Cc3ccc(F)cc3)CC2)CC1	i	-2	i	i	nt	i
Cc1nc(C2CCC3C4CCC5=CC(=O)CC[C@]5(C)C4CC[C@]23C)cs1 (stereo not given in full)	7*	-14	nt	i	nt	i
Cc1ccc(C(=O)OCC(=O)N2C(C)CCCC2C)cc1S(=O)(=O)N1CCCCC1 (stereo not given)	i	-9	i	i	nt	i
COc1ccc2c(c1)C=Cc1ccccc1O2	i	1	nt	i	nt	i
CCC(=O)Nc1cc2c3c(c1)CCC(=O)N3CCC2	i	-7	i	i	nt	i
Cc1cccc(-c2noc(CN(C)C(=O)COc3ccccc3)n2)c1	i	-5	i	i	nt	i
Cc1nn(-c2ccccc2)c(Cl)c1C(=O)OCC(=O)NCCc1ccccc1	i	-12	i	i	nt	i
CCOC(=O)c1c(NC(=O)C(C)OC(=O)C2=COCCO2)sc2c1CCCC2 (stereo not given)	nt	nt	i	nt	nt	nt
CN1C(=O)N(CC(=O)Nc2nccs2)C(=O)C12CCCCC2	nt	nt	i	nt	nt	nt
Cc1ccc(/C=N\NC(=O)c2ccc(Cn3cc(Br)c([N+](=O)[O-])n3)o2)o1	i	-9	i	i	nt	i
SMILES	KCNQ1 block	hERG protect	KCNK3 inh	KCNK9 inh	KCC2 mod	KCNQ1 act
CC(Oc1ccc(Cl)cc1Cl)C(=O)Nc1cccnc1 (stereo not given)	i	6.5*	i	i	-1.1	i
O=C(CCC(=O)c1cccs1)NCc1cccc(C(F)(F)F)c1	i	-13	i	i	nt	i
CCCCn1c(N)c(N(CC(C)C)C(=O)c2ccc(-c3ccc(Cl)cc3)o2)c(=O)[nH]c1=O	nt	nt	i	nt	nt	nt
Cc1ccc([N+](=O)[O-])cc1NC(=O)CN(C1CCCCC1)S(=O)(=O)c1ccc(Cl)cc1	7*	-8	i	-7.7*	-2.1	i
O=C(COC(=O)Cc1c[nH]c2ccccc12)Nc1cc(S(=O)(=O)N2CCOCC2)ccc1Cl	nt	nt	i	nt	nt	nt
O=C(NCc1nc2ccccc2[nH]1)C1=C[C@@H](C2CCCCC2)C[C@@H](OCc2ccc(CO)cc2)O1	9*	-5	i	i	0.5	i
O=C(COC(=O)CCNS(=O)(=O)c1ccc2c(c1)OCCO2)NC1CCCc2ccccc21 (stereo not given)	i	5.3*	i	i	-0.84	i
CNC(=O)c1cccc(NC(=O)CCCNC(=O)c2ccc(Cl)cc2)c1	i	-9	i	i	nt	i
O=C(NC(=S)Nc1cc([N+](=O)[O-])ccc1Cl)c1ccccc1	i	-5	i	i	11*	i
CCOC(OCC)c1cc2ccccc2cn1	nt	nt	i	nt	nt	nt
CCCc1ccc(S(=O)(=O)N(C)S(=O)(=O)c2ccc(F)cc2)cc1	i	-10	i	-6.7*	nt	i
CCCN1C2CCCC1CC(NC(=O)c1ccccc1OC)C2 (stereo not given)	8*	-5	i	i	nt	i
CC(C)c1c(C(=O)N/N=C2\CCc3ccccc32)nnn1-c1nonc1N	i	-9	i	i	nt	i
O=C(CN1CCCc2ccccc21)N/N=C/c1c(O)ccc2ccccc12	7*	-5	i	i	-0.48	i
O=C1/C(=C/C=C/c2ccccc2)Oc2c1ccc(O)c2CN1CCN(CCO)CC1	i	-19	i	i	i	i
O=C1CC(C(=O)Nc2cccc3ccccc23)C2(CCCC2)O1 (stereo not given)	i	7.8*	i	i	1.1	i
Cc1ccc2c(=O)c(C(=O)NCc3cccs3)c[nH]c2c1	i	4.8*	i	i	0.0046	i
C/C(=N\Nc1nc(C)c(C)s1)c1ccc([N+](=O)[O-])cc1	i	30*	i	i	0.00086	19*
COc1cc(/C=C(\C#N)c2nc3ccccc3[nH]2)c([N+](=O)[O-])cc1OCc1ccccc1	i	-7	i	i	-4.5*	i
COc1ccc(Cl)cc1C(=O)N(Cc1nc(-c2cccc(C)c2)no1)C(C)C	i	-11	i	i	-0.0064	i
COc1ccc(S(=O)(=O)N2CCN(CC(=O)NCCc3cccs3)CC2)cc1	nt	nt	i	nt	nt	nt
CC/C(=N/Nc1ccc(Cl)cc1)c1cnnc(SC)n1	i	-11	i	i	-0.028	i
Cc1cc(C)c2c(N)c(C(=O)Nc3ccc(F)cc3)sc2n1	i	-6	i	i	nt	i
CCN(c1ccccc1)S(=O)(=O)c1ccc(NC(=O)c2nc(S(C)(=O)=O)ncc2Cl)cc1	i	-18	i	i	nt	17*
COc1cc(/C=C(\C#N)c2nc3ccccc3[nH]2)ccc1OC(=O)c1ccco1	i	-10	i	i	-1.5	i

Assay outcomes as filed in PubChem.
